We go through 26 compounds from ChEMBL document CHEMBL4425120, “N1-Azinylsulfonyl-1H-indoles: 5-HT6 Receptor Antagonists with Procognitive and Antidepressant-Like Properties” (ACS Med Chem Lett, 2016).

In series [1] the target is T1, 5-hydroxytryptamine receptor 6 (Homo sapiens, UniProt P50406). Description: Displacement of [3H]-LSD from human 5-HT6 receptor expressed in HEK293 cells by microbeta liquid scintillation counting. Format: cell-based. In outline:
(§1)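 Ki values reported as the mean of two independent radioligand binding experiments.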
On the technique in general: Loss of bound radioactivity is the signal in a displacement assay; it reports binding, not function.

The target in series [2] is T2, 5-hydroxytryptamine receptor 1A (Homo sapiens, UniProt P08908).
T2 sequence (P08908 whole entry): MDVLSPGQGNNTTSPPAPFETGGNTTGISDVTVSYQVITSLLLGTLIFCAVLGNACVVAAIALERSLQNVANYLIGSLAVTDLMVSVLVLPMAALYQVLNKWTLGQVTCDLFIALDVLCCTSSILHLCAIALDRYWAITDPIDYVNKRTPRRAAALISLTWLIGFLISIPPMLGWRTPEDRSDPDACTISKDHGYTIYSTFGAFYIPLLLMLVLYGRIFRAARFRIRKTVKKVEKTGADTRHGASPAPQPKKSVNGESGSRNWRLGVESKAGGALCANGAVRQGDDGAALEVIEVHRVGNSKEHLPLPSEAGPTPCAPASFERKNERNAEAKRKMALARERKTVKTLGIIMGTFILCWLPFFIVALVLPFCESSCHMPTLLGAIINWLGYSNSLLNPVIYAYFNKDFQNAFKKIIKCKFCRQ
In words: Displacement of [3H]-8-OH-DPAT from human 5-HT1A receptor expressed in HEK293 cells by microbeta liquid scintillation counting. Format: cell-based. In outline: as §1

For series [3], the species on record is Homo sapiens. Description: Selectivity ratio of Ki for human 5-HT1A receptor expressed in HEK293 cells to Ki for human 5-HT6 receptor expressed in HEK293 cells. Format: cell-based.
The species entered for series [4] is Homo sapiens. In words: Selectivity ratio of Ki for human D2L receptor expressed in HEK293 cells to Ki for human 5-HT6 receptor expressed in HEK293 cells. In kind it is cell-based.
The species named for series [5] is Homo sapiens. Description: Selectivity ratio of Ki for human 5-HT7B receptor expressed in HEK293 cells to Ki for human 5-HT6 receptor expressed in HEK293 cells. Format: cell-based.
Series [6] concerns the target 5-hydroxytryptamine receptor 7 (Homo sapiens, UniProt P34969). In words: Displacement of [3H]-5-CT from human 5-HT7B receptor expressed in HEK293 cells by microbeta liquid scintillation counting. In kind it is cell-based. The essentials: as §1
The next series addresses D(2) dopamine receptor (Homo sapiens, UniProt P14416). Description: Displacement of [3H]-Raclopride from human D2L receptor expressed in HEK293 cells by microbeta liquid scintillation counting. Format: cell-based. The essentials: as §1
The target of series [7] is 5-hydroxytryptamine receptor 2A (Homo sapiens, UniProt P28223). Description: Displacement of [3H]-Ketanserin from human 5-HT2A receptor expressed in HEK293 cells by microbeta liquid scintillation counting. In kind it is cell-based. The essentials: as §1
Sequence of 5-hydroxytryptamine receptor 2A (P28223 whole entry): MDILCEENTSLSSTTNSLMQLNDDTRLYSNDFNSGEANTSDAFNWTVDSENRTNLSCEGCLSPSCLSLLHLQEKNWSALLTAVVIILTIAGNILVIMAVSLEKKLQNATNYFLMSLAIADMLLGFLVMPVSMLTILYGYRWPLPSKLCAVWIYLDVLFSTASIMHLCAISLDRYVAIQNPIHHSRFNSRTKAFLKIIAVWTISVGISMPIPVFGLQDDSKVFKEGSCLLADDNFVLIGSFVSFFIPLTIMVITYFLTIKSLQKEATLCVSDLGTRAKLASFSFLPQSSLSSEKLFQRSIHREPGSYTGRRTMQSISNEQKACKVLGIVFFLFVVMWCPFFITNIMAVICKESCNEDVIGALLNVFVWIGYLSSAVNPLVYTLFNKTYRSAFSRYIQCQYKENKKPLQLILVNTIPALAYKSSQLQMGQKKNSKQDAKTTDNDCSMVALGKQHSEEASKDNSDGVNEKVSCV
The species named for series [8] is Homo sapiens. Description: Selectivity ratio of Ki for human 5-HT2A receptor expressed in HEK293 cells to Ki for human 5-HT6 receptor expressed in HEK293 cells. Format: cell-based.
The test system of series [9] is Rattus norvegicus. In words: Antianxietic activity in ip dosed Wistar rat assessed as increase in number of shocks accepted measured for 5 mins by Vogel conflict drinking test. Format: functional. The settings on record: read-out: MED.
Series [10] deals with Rattus norvegicus. In words: Antidepressant activity in Sprague-Dawley rat assessed as increase in climbing time at 3 mg/kg, ip adminstered 60 mins prior to testing measured for 5 mins by forced swimming test. In kind it is functional, organism-based. In outline: (§2)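 Modified forced swim test in rats, compounds given i.p.; immobility and climbing times scored against a vehicle-treated group; N = 7–8 animals per group; mean ± SEM.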

Series [11] is described as follows: Toxicity in Sprague-Dawley rat assessed as effect on locomotory activity at 0.3 to 3 mg/kg, ip measured for 5 mins by open field test. In kind it is organism-based. The settings on record: in vivo.
The test system of series [12] is Rattus norvegicus. Description: Antianxietic activity in ip dosed Wistar rat assessed as increase in number of licks accepted measured for 5 mins by Vogel conflict drinking test. The settings on record: read-out: MED. Format: functional.
Series [13] deals with 5-hydroxytryptamine receptor 6 (Rattus norvegicus, UniProt P31388). Description: Displacement of [3H]Lu AE60157 from rat brain 5-HT6 receptor.
Sequence of 5-hydroxytryptamine receptor 6 (Rattus norvegicus, UniProt P31388) (P31388 whole entry): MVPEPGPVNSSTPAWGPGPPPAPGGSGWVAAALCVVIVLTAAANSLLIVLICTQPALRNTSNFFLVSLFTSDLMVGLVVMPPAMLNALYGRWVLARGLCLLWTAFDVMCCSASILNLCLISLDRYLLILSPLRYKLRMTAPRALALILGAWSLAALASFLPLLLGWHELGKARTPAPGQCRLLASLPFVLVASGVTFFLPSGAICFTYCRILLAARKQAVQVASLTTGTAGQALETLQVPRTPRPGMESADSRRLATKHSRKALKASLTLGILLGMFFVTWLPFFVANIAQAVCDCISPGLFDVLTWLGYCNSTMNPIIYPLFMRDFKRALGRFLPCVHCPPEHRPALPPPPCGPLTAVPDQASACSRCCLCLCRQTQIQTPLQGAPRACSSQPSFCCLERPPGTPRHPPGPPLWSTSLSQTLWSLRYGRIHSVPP
The test system of series [14] is Rattus norvegicus. Description: Antidepressant activity in Sprague-Dawley rat assessed as reduction in immobility time at 3 mg/kg, ip adminstered 60 mins prior to testing measured for 5 mins by forced swimming test. In kind it is functional, organism-based. In outline:
as §2

Series [15] concerns Rattus norvegicus. Description: Cognitive enhancing effect in Sprague-Dawley rat assessed as reversal of PCP induced memory deficit at 0.3 to 1 mg/kg, ip administered 1 hour and 15 mins before familiarization phase by novel object recognition test. In kind it is functional, organism-based. In outline: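 Novel object recognition in rats with PCP-induced memory deficit; compounds given i.p.; groups compared with vehicle and with PCP; N = 7–12 animals per group; mean ± SEM.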

In series [16] the target is T1, 5-hydroxytryptamine receptor 6. In words: Inhibition of 5-HT6 receptor (unknown origin).

Activity calls are given as the source filed them. No cut-off for these calls is given here.

Sequence of D(2) dopamine receptor (P14416 whole entry): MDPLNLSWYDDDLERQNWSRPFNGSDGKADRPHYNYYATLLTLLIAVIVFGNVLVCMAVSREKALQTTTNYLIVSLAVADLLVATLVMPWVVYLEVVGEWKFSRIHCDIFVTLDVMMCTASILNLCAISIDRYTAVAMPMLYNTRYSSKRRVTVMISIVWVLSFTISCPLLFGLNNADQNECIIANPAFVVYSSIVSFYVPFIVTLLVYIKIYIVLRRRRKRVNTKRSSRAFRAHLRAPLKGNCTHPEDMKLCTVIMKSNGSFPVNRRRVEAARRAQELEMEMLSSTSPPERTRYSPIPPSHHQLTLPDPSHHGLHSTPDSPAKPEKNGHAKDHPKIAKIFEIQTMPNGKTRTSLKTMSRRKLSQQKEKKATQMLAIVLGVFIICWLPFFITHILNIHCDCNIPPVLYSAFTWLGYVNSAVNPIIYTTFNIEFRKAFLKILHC
T1 sequence (P50406 whole entry): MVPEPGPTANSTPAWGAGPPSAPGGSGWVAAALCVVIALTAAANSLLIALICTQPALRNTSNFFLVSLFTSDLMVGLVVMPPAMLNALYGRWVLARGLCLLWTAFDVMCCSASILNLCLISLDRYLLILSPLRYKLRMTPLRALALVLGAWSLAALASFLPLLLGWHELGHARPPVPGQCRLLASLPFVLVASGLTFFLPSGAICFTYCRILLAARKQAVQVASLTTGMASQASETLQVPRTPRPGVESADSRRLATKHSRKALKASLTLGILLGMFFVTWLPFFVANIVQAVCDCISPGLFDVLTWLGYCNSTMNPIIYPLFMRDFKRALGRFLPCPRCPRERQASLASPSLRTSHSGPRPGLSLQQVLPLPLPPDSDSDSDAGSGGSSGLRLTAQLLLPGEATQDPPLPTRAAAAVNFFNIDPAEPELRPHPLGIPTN
Sequence of 5-hydroxytryptamine receptor 7 (P34969 whole entry): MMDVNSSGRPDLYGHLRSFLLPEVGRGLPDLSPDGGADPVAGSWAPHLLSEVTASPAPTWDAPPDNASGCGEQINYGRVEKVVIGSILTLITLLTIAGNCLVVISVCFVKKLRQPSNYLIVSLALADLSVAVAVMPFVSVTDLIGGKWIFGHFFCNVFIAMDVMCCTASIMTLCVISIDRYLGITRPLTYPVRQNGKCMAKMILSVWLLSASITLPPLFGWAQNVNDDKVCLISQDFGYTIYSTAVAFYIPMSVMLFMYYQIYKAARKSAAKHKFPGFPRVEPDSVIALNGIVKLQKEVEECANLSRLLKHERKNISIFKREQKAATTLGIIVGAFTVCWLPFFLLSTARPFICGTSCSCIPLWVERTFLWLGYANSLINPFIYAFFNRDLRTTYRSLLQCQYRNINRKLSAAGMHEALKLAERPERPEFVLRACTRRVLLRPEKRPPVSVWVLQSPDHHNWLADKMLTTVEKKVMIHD

In general, Ki refers to the dissociation constant of the complex between target and ligand, obtained from inhibition or displacement. A high value points to weaker binding. `O=S(=O)(c1cnc2ccccc2c1)n1cc(C2=CCNCC2)c2cc(Cl)ccc21`: the Ki in [1] was 11 nM.
In the case of `O=S(=O)(c1ccc2cccnc2c1)n1cc(C2=CCNCC2)c2ccccc21`, the Ki in series [1] is 7 nM.
Consider `Cc1c(C2=CCNCC2)c2ccccc2n1S(=O)(=O)c1cc2ccccc2cn1`, for which the affinity in series [1], expressed as Ki, was 20 nM.
For the compound `CCCCN1CC=C(c2cn(S(=O)(=O)c3ccc4cccnc4c3)c3ccc(OC)cc23)CC1`, the Ki in series [1] came out at 219 nM.
The compound `O=S(=O)(c1cccc2ncccc12)n1cc(C2=CCNCC2)c2cc(Cl)ccc21` yielded a Ki in series [1] of 11 nM.
As for `CCCN1CC=C(c2cn(S(=O)(=O)c3ccc4cccnc4c3)c3ccc(OC)cc23)CC1`, the Ki in [1] worked out at 247 nM.
In turn, `O=S(=O)(c1cncc2ccccc12)n1cc(C2=CCNCC2)c2ccccc21` came in with a Ki in [1] of 5 nM.
On to `O=S(=O)(c1ccc2cccnc2c1)n1cc(C2=CCNCC2)c2cc(Cl)ccc21`, for which the Ki in series [2] was found to be 2470 nM; in [6], 7320 nM; at D(2) dopamine receptor it was 1170 nM; in [7] it was 2590 nM; in series [1], 9 nM. Moreover, the Ratio Ki in the series filed under Homo sapiens [3], in the series listed under Homo sapiens [4], in the series filed under Homo sapiens [5] and in the series listed under Homo sapiens [8] was 70 throughout.
With `O=S(=O)(c1ccccc1)c1cnc2c(N3CCNCC3)cccc2c1` [INTEPIRDINE], the minimal effective dose with Rattus norvegicus [9] and in the series on Rattus norvegicus [12] was 3 mg/kg in each case. Further, the outcome with Rattus norvegicus [10], with Rattus norvegicus [14] and in the series on Rattus norvegicus [15] was Active. In addition, in [11], the Activity entry is recorded as “Non-Toxic”. Further, in series [13], affinity was put at a Ki of 0.234 nM.
In the case of `COc1ccc2c(c1)c(C1CCNCC1)cn2S(=O)(=O)c1ccc2cccnc2c1`, the Ki in [1] was 30 nM.
For `COc1ccc2c(c1)c(C1CCNCC1)cn2S(=O)(=O)c1cncc2ccccc12`, the Ki in series [1] was 24 nM.
Regarding `COc1ccc2c(c1)c(C1=CCNCC1)cn2S(=O)(=O)c1cccc2ncccc12`, the Ki in [2] came to 2940 nM; in series [6], 2350 nM; on D(2) dopamine receptor it was 302 nM; in series [7] it was 1550 nM; in series [1], 4 nM. For the same compound, the Ratio Ki in the series listed under Homo sapiens [3], in the series listed under Homo sapiens [4], in the series listed under Homo sapiens [5] and in the series filed under Homo sapiens [8] was 70 throughout.
With `COc1ccc2c(c1)c(C1=CCNCC1)cn2S(=O)(=O)c1cnc2ccccc2c1`, in series [1], the affinity corresponds to a Ki of 8 nM.
Still for that read-out and setting: as for `O=S(=O)(c1cncc2ccccc12)n1cc(C2=CCNCC2)c2cc(Cl)ccc21`, the figure is 18 nM.
Compound `CSc1nn2c(C)cc(C)nc2c1S(=O)(=O)c1ccccc1` showed a Ki in series [16] of 2.1 nM.
Turning to `COc1ccc2c(c1)c(C1=CCN(C)CC1)cn2S(=O)(=O)c1ccc2cccnc2c1`, in series [1], the affinity corresponds to a Ki of 82 nM.
In [1], `O=S(=O)(c1cnc2ccccc2c1)n1cc(C2=CCNCC2)c2ccccc21` showed a Ki of 13 nM.
The compound `O=S(=O)(c1cc2ccccc2cn1)n1cc(C2=CCNCC2)c2ccccc21` returned a Ki in series [1] of 12 nM.
In series [1], `O=S(=O)(c1cc2ccccc2cn1)n1cc(C2=CCNCC2)c2ccc(Cl)cc21` came in with a Ki of 102 nM.
In the case of `O=S(=O)(c1ccc2cccnc2c1)n1cc(C2=CCNCC2)c2ccc(Cl)cc21`, the inhibition constant (Ki) in [1] was determined as 22 nM.
In turn, `COc1ccc2c(c1)c(C1=CCNCC1)cn2S(=O)(=O)c1cc2ccccc2cn1` displayed a Ki in series [1] of 6 nM.
Turning to `O=S(=O)(c1ccc2ncccc2c1)n1cc(C2=CCNCC2)c2ccccc21`, the Ki worked out at 1870 nM in series [2]; 6660 nM in series [6]; 1410 nM at D(2) dopamine receptor; 1410 nM in series [7]; 20 nM in [1]. The Ratio Ki in the series filed under Homo sapiens [3], in the series listed under Homo sapiens [4], in the series listed under Homo sapiens [5] and in the series listed under Homo sapiens [8] was 70 throughout.
In the case of `O=S(=O)(c1cnc2ccccc2c1)n1cc(C2=CCNCC2)c2ccc(Cl)cc21`, in series [1], the affinity, expressed as Ki, was 37 nM.
With `O=S(=O)(c1ccc2ncccc2c1)n1cc(C2=CCNCC2)c2ccc(Cl)cc21`, in series [1], the Ki was 112 nM.
Turning to `Cc1c(C2=CCNCC2)c2ccccc2n1S(=O)(=O)c1ccc2cccnc2c1`, in series [1], the Ki is 18 nM.
`COc1ccc2c(c1)c(C1=CCNCC1)cn2S(=O)(=O)c1ccc2ncccc2c1` gave a Ki in [1] of 14 nM.
